From ChEMBL document CHEMBL4330142, “Eupatoriopicrin Inhibits Pro-inflammatory Functions of Neutrophils via Suppression of IL-8 and TNF-alpha Production and p38 and ERK 1/2 MAP Kinases” (J Nat Prod, 2019)
Calls of active or inactive are those of the source. The rule behind the calls is not given here.

Columns and labels:
Neutrophil [1] = assay: Inhibition of LPS-induced delay of apoptosis in human neutrophils assessed as late apoptotic cells at 2.5 uM preincubated for 1 hr followed by LPS stimulation and measured after 24 hrs by Annexin V-FITC/propidium iodide staining based flow cytometry (reference value: 9.5 +/- 1.8%); assay type: functional; design: scale not given: the % may be the effect or the level left
[2] = Anti-inflammatory activity in human PMN assessed as inhibition of fMLP/cytochalasin A-induced CD11b/CD18 expression by measuring CD11b/CD18 expression level at 50 uM preincubated for 30 mins followed by fMLP/cytochalasin A addition and measured after 30 mins by flow cytometry relative to control; assay type: functional; design: scale not given: the % may be the effect or the level left
Summary of the method: (§1)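 Neutrophils preincubated with compound before stimulation with cytochalasin A combined with f-MLP; surface CD11b expression read by flow cytometry. Compounds from 10 mM DMSO stock diluted in buffer or RPMI 1640. Mean ± SEM of three experiments on neutrophils from independent donors, Dunnett's post hoc test versus stimulated control.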

Neutrophil [3] = assay: Inhibition of LPS-stimulated TNFalpha production in human neutrophils at 2.5 uM after 24 hrs by ELISA; assay type: functional, cell-based
Summary of the method: (§2)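 Human neutrophils were preincubated with compound, then LPS-stimulated. TNF-α in the culture medium was measured by ELISA 24 h after LPS. Three separate experiments used neutrophils from independent donors, each assayed in duplicate; mean ± SEM; Dunnett's test versus the stimulated control.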

Neutrophil [4] = assay: Inhibition of LPS-induced delay of apoptosis in human neutrophils assessed as necrotic cells at 2.5 uM preincubated for 1 hr followed by LPS stimulation and measured after 24 hrs by Annexin V-FITC/propidium iodide staining based flow cytometry (reference value: 2.1 +/- 0.4%); assay type: functional; design: scale not given: the % may be the effect or the level left
Neutrophil [5] = assay: Inhibition of LPS-induced delay of apoptosis in human neutrophils assessed as early apoptotic cells at 2.5 uM preincubated for 1 hr followed by LPS stimulation and measured after 24 hrs by Annexin V-FITC/propidium iodide staining based flow cytometry (reference value: 13 +/- 1.9%); assay type: functional; design: scale not given: the % may be the effect or the level left
Neutrophil [6] = assay: Inhibition of LPS-stimulated TNFalpha production in human neutrophils at 50 uM after 24 hrs by ELISA; assay type: functional, cell-based; summary of the method: as §2
Neutrophil [7] = assay: Inhibition of LPS-stimulated IL-8 production in human neutrophils at 2.5 uM after 24 hrs by ELISA; assay type: functional, cell-based
Neutrophil [8] = assay: Inhibition of fMLP/cytochalasin A-stimulated elastase release in human neutrophils assessed as elastase level at 50 uM preincubated for 15 mins followed by fMLP/cytochalasin A stimulation and measured after 15 mins by SAAVNA substrate based spectrophotometric method (reference value: 100%); design: scale not given: the % may be the effect or the level left
[9] = Anti-inflammatory activity in human PMN assessed as inhibition of fMLP/cytochalasin A-induced CD11b/CD18 expression by measuring CD11b/CD18 expression level at 2.5 uM preincubated for 30 mins followed by fMLP/cytochalasin A addition and measured after 30 mins by flow cytometry relative to control; assay type: functional; design: scale not given: the % may be the effect or the level left; summary of the method: as §1
Neutrophil [10] = assay: Inhibition of LPS-induced delay of apoptosis in human neutrophils assessed as viable cells at 2.5 uM preincubated for 1 hr followed by LPS stimulation and measured after 24 hrs by Annexin V-FITC/propidium iodide staining based flow cytometry (reference value: 75.4 +/- 1.1%); assay type: functional; settings: read-out: Activity
Homo sapiens = species: Homo sapiens; assay: Anti-inflammatory activity in human PMN assessed as inhibition of fMLP/cytochalasin A-induced CD11b/CD18 expression at 2.5 uM preincubated for 30 mins followed by fMLP/cytochalasin A addition and measured after 30 mins by flow cytometry; assay type: functional
Summary of the method: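 Freshly isolated human PMNs were preincubated with compound, then stimulated with cytochalasin A plus f-MLP. Surface CD11b was read by FACS relative to the stimulated control. Three separate experiments used neutrophils from independent donors; mean ± SEM. Compounds came from 10 mM DMSO stocks diluted in Ca2+-free HBSS/PBS pH 7.4 or RPMI 1640.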

Structure (SMILES)	Activity (Neutrophil [1])	Activity [2]	inhibition (Neutrophil [3])	Activity (Neutrophil [4])	Activity (Neutrophil [5])	inhibition (Neutrophil [6])	inhibition (Neutrophil [7])	Activity (Neutrophil [8])	Activity [9]	viability at 2.5 µM (Neutrophil [10])	inhibition (Homo sapiens)
CC[C@H]1OC(=O)[C@H](C)[C@@H](O[C@H]2C[C@@](C)(OC)[C@@H](O)[C@H](C)O2)[C@H](C)[C@@H](O[C@@H]2O[C@H](C)C[C@H](N(C)C)[C@H]2O)[C@](C)(OC)C[C@@H](C)C(=O)[C@H](C)[C@@H](O)[C@]1(C)O [CLARITHROMYCIN]	13.3%	31.5%	inactive	1.1%	33.7%	Active	Active	39%	67.7%	49.8%	
O=c1c(O)c(-c2ccc(O)c(O)c2)oc2cc(O)cc(O)c12 [QUERCETIN]	15.4%		inactive	1%	27%	Active		26.6%		58.8%	inactive
